Measurements taken from ChEMBL document CHEMBL4811272, “A new sulfated triterpene glycoside from the sea cucumber Colochirus quadrangularis, and evaluation of its antifungal, antitumor and immunomodulatory activities” (Bioorg Med Chem, 2021).
Values after ≈ are worked out from the molar mass of the structure shown.

How the values were obtained:
H22 = test: Antitumor activity against mouse H22 cells implanted in KM mouse assessed as tumor growth inhibition at 25 mg/kg, IG administered everyday for 7 days relative to control; format: functional; details: H22, po, 168 h, time 7 day, read-out: TGI
Summary of the method: (§1)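 S-180 or H22 cells, about 2.5 × 10⁶ per mouse, injected s.c. in the right axilla of wild-type KM mice. Randomized after 24 h and dosed intragastrically for 7 days; sacrificed 24 h after the last dose. TGI = (W_C − W_T)/W_C × 100% from average tumor weight. n = 8; one-way ANOVA vs vehicle.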

CCRF S-180 = test: Antitumor activity against mouse S-180 cells implanted in KM mouse assessed as tumor growth inhibition at 25 mg/kg, IG administered everyday for 7 days relative to control; format: functional; details: CCRF S-180, po, 168 h, time 7 day, read-out: TGI; summary of the method: as §1
Pyricularia oryzae = test: Antifungal activity against Pyricularia oryzae P-2B by measuring minimum morphological deformation concentration; format: functional; details: read-out: MEC
Candida albicans = test: Antifungal activity against Candida albicans ATCC 76615 by microplate reader assay; format: functional; details: ATTCC76615
Summary of the method: (§2)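 Broth microdilution read by optical density at 630 nm. MIC80 is the first well with about 80% less growth than the drug-free well. Each concentration was run in three replicate wells, and values are means of three independent experiments.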

Candida parapsilosis = test: Antifungal activity against clinical strain Candida parapsilosis by microplate reader assay; format: functional; details: Lodderomyces parapsilosis; summary of the method: as §2
Cryptococcus neoformans = test: Antifungal activity against Cryptococcus neoformans ATCC 32609 by microplate reader assay; format: functional; details: ATTCC32609; summary of the method: as §2
Candida tropicalis = test: Antifungal activity against clinical strain Candida tropicalis by microplate reader assay; format: functional; summary of the method: as §2
HCT-116 = test: Cytotoxicity against human HCT-116 cells assessed as reduction in cell viability by sulforhodamine B assay; format: functional, cell-based
Summary of the method: (§3)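 Cells were kept in RPMI-1640 with 10% FBS, 2 mM L-glutamine, 50 μM β-mercaptoethanol and penicillin/streptomycin, at 37 °C in 5% CO2. SRB assay used 100, 10, 1, 0.1 and 0.01 μM, each in triplicate. Percent inhibition was calculated against solvent control OD. IC50 came from Logit curve fitting and is the mean of three independent experiments.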

SPC-A4 = test: Cytotoxicity against human SPC-A4 cells assessed as reduction in cell viability by sulforhodamine B assay; format: functional, cell-based; summary of the method: as §3
HL-60 = test: Cytotoxicity against human HL-60 cells assessed as reduction in cell viability by sulforhodamine B assay; format: functional, cell-based; summary of the method: as §3
MCF7 = test: Cytotoxicity against human MCF7 cells assessed as reduction in cell viability by sulforhodamine B assay; format: functional, cell-based; summary of the method: as §3
[1] = Cytotoxicity against human HO-8910 cells assessed as reduction in cell viability by sulforhodamine B assay; format: functional, cell-based; summary of the method: as §3
Bel-7402 [2] = test: Cytotoxicity against human Bel-7402 cells assessed as reduction in cell viability by sulforhodamine B assay; format: functional, cell-based; summary of the method: as §3
MKN-28 = test: Cytotoxicity against human MKN-28 cells assessed as reduction in cell viability by sulforhodamine B assay; format: functional, cell-based; summary of the method: as §3
A549 = test: Cytotoxicity against human A549 cells assessed as reduction in cell viability by sulforhodamine B assay; format: functional, cell-based; summary of the method: as §3
Bel-7402 [3] = test: Antitumor activity against human Bel-7402 cells implanted in BALB/c-nu mouse assessed as tumor growth inhibition at 100 mg/kg, IG administered everyday for 7 days relative to control; format: functional; details: Bel-7402, po, 168 h, time 7 day, read-out: TGI

| SMILES | inhibition in vivo at 25 mg/kg (H22) | inhibition in vivo at 25 mg/kg (CCRF S-180) | minimal effective concentration (Pyricularia oryzae) | MIC80 (Candida albicans) | MIC80 (Candida parapsilosis) | MIC80 (Cryptococcus neoformans) | MIC80 (Candida tropicalis) | IC50 (HCT-116) | IC50 (SPC-A4) | IC50 (HL-60) | IC50 (MCF7) | IC50 [1] | IC50 (Bel-7402 [2]) | IC50 (MKN-28) | IC50 (A549) | inhibition in vivo at 100 mg/kg (Bel-7402 [3]) |
| --- | --- | --- | --- | --- | --- | --- | --- | --- | --- | --- | --- | --- | --- | --- | --- | --- |
| O=c1[nH]cc(F)c(=O)[nH]1 [FLUOROURACIL] | 39.4% | 39.4% | ≤ 5 µg/mL |  |  |  |  |  |  |  |  |  |  |  |  |  |
| OC(Cn1cncn1)(Cn1cncn1)c1ccc(F)cc1F [FLUCONAZOLE] |  |  |  | 0.25 µg/mL (≈ 0.816 µM) | 0.5 µg/mL (≈ 1.63 µM) | 2 µg/mL (≈ 6.53 µM) | 1 µg/mL (≈ 3.27 µM) |  |  |  |  |  |  |  |  |  |
| C=C(C)CCC[C@]1(C)OC(=O)[C@]23CC[C@@H]4C(=CCC5C(C)(C)[C@@H](O[C@@H]6OC[C@@H](OS(=O)(=O)O)[C@H](O)[C@H]6O[C@@H]6O[C@H](C)[C@@H](O[C@@H]7OC[C@@H](O)[C@H](O[C@@H]8O[C@H](CO)[C@@H](O)[C@H](OC)[C@H]8O)[C@H]7OS(=O)(=O)O)[C@H](O)[C@H]6O)CC[C@@]54C)[C@]2(C)C[C@H](OC(C)=O)[C@@H]31.[Na+].[Na+].[Na+] (some centres not stated) |  |  |  | 4 µg/mL | 4 µg/mL | 16 µg/mL | 8 µg/mL | 930 nM | 1300 nM | 650 nM | 1790 nM | 1900 nM | 1300 nM | 2030 nM | 750 nM |  |
| CO[C@@H]1[C@@H](O)[C@H](O[C@@H]2[C@@H](O)[C@H](O[C@H]3[C@H](O)[C@@H](O)[C@H](O[C@H]4[C@H](O[C@H]5CC[C@@]6(C)C(CC=C7[C@H]6CC[C@]68C(=O)O[C@@](C)(CCC=C(C)C)[C@H]6[C@@H](OC(C)=O)C[C@@]78C)C5(C)C)OC[C@@H](OS(=O)(=O)[O-])[C@@H]4O)O[C@@H]3C)OC[C@H]2O)O[C@H](CO)[C@H]1O.[Na+] (some centres not stated) |  |  |  | 20 µg/mL | 32 µg/mL | 25 µg/mL | 30 µg/mL | 1610 nM | 3670 nM | 1650 nM | 2300 nM | 2320 nM | 2400 nM | 2810 nM | 1700 nM |  |
| O=c1[nH]c(=O)n(C2CCCO2)cc1F (configuration not stated) [TEGAFUR] |  |  |  |  |  |  |  |  |  |  |  |  |  |  |  | 81.8% |
| CCC(C)n1ncn(-c2ccc(N3CCN(c4ccc(OCC5COC(Cn6cncn6)(c6ccc(Cl)cc6Cl)O5)cc4)CC3)cc2)c1=O (configuration not stated) [ITRACONAZOLE] |  |  |  | < 0.125 µg/mL | < 0.125 µg/mL | 2 µg/mL (≈ 2.83 µM) | 1 µg/mL (≈ 1.42 µM) |  |  |  |  |  |  |  |  |  |
| CN(C/C=C/C#CC(C)(C)C)Cc1cccc2ccccc12 [TERBINAFINE] |  |  |  | 32 µg/mL (≈ 110 µM) | < 0.125 µg/mL | < 0.125 µg/mL | < 0.125 µg/mL |  |  |  |  |  |  |  |  |  |
| C=C(C)CCC[C@]1(C)OC(=O)[C@]23CC[C@@H]4C(=CCC5C(C)(C)[C@@H](O[C@@H]6OC[C@@H](OS(=O)(=O)[O-])[C@H](O)[C@H]6O[C@@H]6O[C@H](C)[C@@H](O[C@@H]7OC[C@@H](O)[C@H](O[C@@H]8O[C@H](CO)[C@@H](O)[C@H](OC)[C@H]8O)[C@H]7O)[C@H](O)[C@H]6O)CC[C@@]54C)[C@]2(C)CC(=O)[C@@H]31.[Na+] (some centres not stated) |  |  |  | 25 µg/mL | 25 µg/mL | 25 µg/mL | 25 µg/mL | 1090 nM | 1500 nM | 1950 nM | 1560 nM | 1900 nM | 1300 nM | 1820 nM | 1300 nM |  |
